Test results: ChEMBL document CHEMBL5649170, “Sustained microglial depletion with CSF1R inhibitor impairs parenchymal plaque development in an Alzheimer's disease model” (Nat Commun, 2019)

Columns and labels:
[1] = test system: Mus musculus; assay: Antialzheimer activity in 5XFAD mouse assessed as average plaque volume in […] cortex at 75 ppm administered as rodent chow starting from 1.5 months and measured after 5 months by immunolabeling based confocal microscopic analysis (reference value: 789.31 to 1314.37 microm3); format: functional; settings: route po, time 3.5 months, 2555 h
Method in brief: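 5xFAD mice fed PLX3397 at 75 ppm in AIN-76A chow from 1.5 to 5 months of age; retrosplenial and somatosensory cortex sections stained with Thio-S and immunolabeled for IBA1; confocal imaging, IBA1+ cells and plaques quantified per region; two-tailed independent t-test, n = 4–5 per group, mean ± SEM.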

[2] = molecular target: T1, Macrophage colony-stimulating factor 1 receptor (Mus musculus) (UniProt P09581); assay: In vivo inhibition of CSF1R in wildtype mouse assessed as microglial numbers by measuring number of Iba positive cells per FOV in […] cortex at 75 ppm administered as rodent chow starting from 1.5 months and measured after 5 months by immunolabeling based confocal microscopic analysis (reference value: 200 to 275); format: functional; settings: route po, time 3.5 months
T1 sequence (whole entry): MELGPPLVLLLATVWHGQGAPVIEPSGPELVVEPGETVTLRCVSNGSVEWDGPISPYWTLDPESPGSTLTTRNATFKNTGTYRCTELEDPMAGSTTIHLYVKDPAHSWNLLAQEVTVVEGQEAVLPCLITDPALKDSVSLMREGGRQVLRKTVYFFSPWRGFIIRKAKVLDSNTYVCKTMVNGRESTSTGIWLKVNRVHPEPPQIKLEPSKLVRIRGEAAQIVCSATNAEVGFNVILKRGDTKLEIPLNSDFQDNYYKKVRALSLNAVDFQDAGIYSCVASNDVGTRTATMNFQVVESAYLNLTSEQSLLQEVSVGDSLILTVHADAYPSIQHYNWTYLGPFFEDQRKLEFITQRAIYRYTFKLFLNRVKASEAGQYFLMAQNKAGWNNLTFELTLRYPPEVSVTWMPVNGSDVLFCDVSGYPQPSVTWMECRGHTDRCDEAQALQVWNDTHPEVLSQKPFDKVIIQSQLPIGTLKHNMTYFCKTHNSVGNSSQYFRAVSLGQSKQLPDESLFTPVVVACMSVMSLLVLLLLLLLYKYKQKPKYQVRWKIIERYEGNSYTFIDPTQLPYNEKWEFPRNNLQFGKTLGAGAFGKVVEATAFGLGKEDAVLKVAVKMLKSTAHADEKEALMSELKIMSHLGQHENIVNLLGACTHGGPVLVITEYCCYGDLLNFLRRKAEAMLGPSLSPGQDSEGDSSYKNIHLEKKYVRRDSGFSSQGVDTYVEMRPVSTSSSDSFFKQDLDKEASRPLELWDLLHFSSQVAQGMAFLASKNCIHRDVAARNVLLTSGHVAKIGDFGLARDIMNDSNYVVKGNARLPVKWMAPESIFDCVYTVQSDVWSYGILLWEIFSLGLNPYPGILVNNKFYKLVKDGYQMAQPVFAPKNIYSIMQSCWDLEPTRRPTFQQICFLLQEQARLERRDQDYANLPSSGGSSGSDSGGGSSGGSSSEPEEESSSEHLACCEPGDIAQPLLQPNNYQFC

[3] = molecular target: Ephrin type-A receptor 2 (Homo sapiens, UniProt P29317); assay: Inhibition of EPHA2 (unknown origin)
[4] = molecular target: Ribosomal protein S6 kinase alpha-6 (Homo sapiens, UniProt Q9UK32); assay: Inhibition of RPS6KA6 (unknown origin)
[5] = molecular target: Serine/threonine-protein kinase SIK2 (Homo sapiens, UniProt Q9H0K1); assay: Inhibition of SNF1LK2 (unknown origin)
[6] = Effect on Hexb gene expression in 5XFAD mouse cortex at 1200 ppm administered as rodent chow starting from 1.5 months and measured after 7 months by RNA-Seq analysis (reference value: 70.260 to 103.252 RPKM); format: functional; settings: route po, time 5.5 months, 4015 h
[7] = Effect on Csf1r RPKM gene expression in 5XFAD mouse thalamus at 1200 ppm administered as rodent chow starting from 1.5 months and measured after 7 months by RNA-Seq analysis (reference value: 27.112 to 32.871 RPKM); format: functional; settings: route po, time 5.5 months, 4015 h
[8] = Effect on Itgax gene expression in wild type mouse thalamus at 1200 ppm administered as rodent chow starting from 1.5 months and measured after 7 months by RNA-Seq analysis (reference value: 0.077 to 0.240 RPKM); format: functional; settings: route po, time 5.5 months, 4015 h
[9] = Effect on Clec7a gene expression in 5XFAD mouse cortex at 1200 ppm administered as rodent chow starting from 1.5 months and measured after 7 months by RNA-Seq analysis (reference value: 2.323 to 6.756 RPKM); format: functional; settings: route po, time 5.5 months, 4015 h
Method in brief: (§1)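 WT and 5xFAD mice were treated with 1200 ppm PLX5622 chow or control chow from 1.5 to 7 months of age. Brains were microdissected into cortex, hippocampus and thalamus, and RNA was extracted from tissue powder. Whole-transcriptome RNA-Seq libraries were sequenced, with n = 4 per group per region (48 samples).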

[10] = test system: Mus musculus; assay: Antialzheimer activity in 5XFAD mouse assessed as microglial elimination in cortex at 1200 ppm administered as rodent chow for 10 weeks by Thio-S staining based confocal microscopic analysis relative to control; format: functional; settings: route po
Method in brief: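 1.5-month-old 5xFAD mice fed 1200 ppm PLX5622 chow for 10 weeks; free-floating sections stained with Thio-S and immunolabeled for IBA1 (5% normal serum/0.2% Triton X-100 block, 60 min); confocal imaging of cortex and thalamus to assess remaining microglia.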

[11] = molecular target: Serine/threonine-protein kinase TBK1 (Homo sapiens, UniProt Q9UHD2); assay: Inhibition of TBK1 (unknown origin)
[12] = molecular target: G protein-coupled receptor kinase 3 (Homo sapiens, UniProt P35626); assay: Inhibition of ADRBK2 (unknown origin)
[13] = test system: Mus musculus; assay: Effect on APP processing pathway in wildtype mouse assessed as C-terminal PS1 protein signal intensity in cortex at 1200 ppm administered as rodent starting from 1.5 months and measured after 7 months (reference value: 5.248 to 133.048 %); format: functional; settings: route po, time 5.5 months, 4015 h
[14] = molecular target: Protein kinase C iota type (Homo sapiens, UniProt P41743); assay: Inhibition of PRKCI (unknown origin)
[15] = Effect on Siglech gene expression in wild type mouse thalamus at 1200 ppm administered as rodent chow starting from 1.5 months and measured after 7 months by RNA-Seq analysis (reference value: 2.864 to 4.605 RPKM); format: functional; settings: route po, time 5.5 months, 4015 h
[16] = molecular target: PI3-kinase p110-alpha/p85-alpha (Homo sapiens, UniProt P42336); assay: Inhibition of PIK3CA/PIK3R1 (unknown origin); format: protein-complex assay
[17] = test system: Mus musculus; assay: Antialzheimer activity in 5XFAD mouse assessed as alteration in plaque morphology by measuring mean plaque intensity in subiculum at 1200 ppm administered as rodent chow starting from 1.5 months and measured after 7 months by Thio-S labeling based confocal microscopic analysis (reference value: 129.81 to 150.11); format: functional; settings: route po, time 5.5 months, 4015 h
[18] = Effect on Clec7a gene expression in wild type mouse thalamus at 1200 ppm administered as rodent chow starting from 1.5 months and measured after 7 months by RNA-Seq analysis (reference value: 0.095 to 0.586 RPKM); format: functional; settings: route po, time 5.5 months, 4015 h; method in brief: as §1
[19] = Volume of distribution at steady state in dog at 1.00 mg/kg, iv administered as single dose; format: ADME, organism-based, Canis lupus familiaris; settings: in vivo, read-out: Vdss

Sequence of G protein-coupled receptor kinase 3 (P35626 whole entry): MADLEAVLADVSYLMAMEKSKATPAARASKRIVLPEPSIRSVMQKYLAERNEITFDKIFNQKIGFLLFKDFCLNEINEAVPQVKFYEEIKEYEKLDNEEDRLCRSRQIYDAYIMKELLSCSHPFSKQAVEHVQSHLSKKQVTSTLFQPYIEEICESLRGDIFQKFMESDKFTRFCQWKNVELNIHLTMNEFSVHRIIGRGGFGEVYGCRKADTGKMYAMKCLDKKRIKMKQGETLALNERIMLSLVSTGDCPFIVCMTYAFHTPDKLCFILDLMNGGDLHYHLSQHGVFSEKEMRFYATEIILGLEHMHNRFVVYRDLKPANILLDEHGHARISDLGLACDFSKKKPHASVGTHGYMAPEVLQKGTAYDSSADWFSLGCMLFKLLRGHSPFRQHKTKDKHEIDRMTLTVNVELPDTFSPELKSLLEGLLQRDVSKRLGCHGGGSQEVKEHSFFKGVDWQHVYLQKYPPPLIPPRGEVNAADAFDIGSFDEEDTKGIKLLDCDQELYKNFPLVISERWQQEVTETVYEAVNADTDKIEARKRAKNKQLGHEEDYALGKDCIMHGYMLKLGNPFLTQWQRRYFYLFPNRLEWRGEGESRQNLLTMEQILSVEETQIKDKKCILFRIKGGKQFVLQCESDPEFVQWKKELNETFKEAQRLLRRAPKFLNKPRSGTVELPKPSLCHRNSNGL
Sequence of Serine/threonine-protein kinase SIK2 (Q9H0K1 whole entry): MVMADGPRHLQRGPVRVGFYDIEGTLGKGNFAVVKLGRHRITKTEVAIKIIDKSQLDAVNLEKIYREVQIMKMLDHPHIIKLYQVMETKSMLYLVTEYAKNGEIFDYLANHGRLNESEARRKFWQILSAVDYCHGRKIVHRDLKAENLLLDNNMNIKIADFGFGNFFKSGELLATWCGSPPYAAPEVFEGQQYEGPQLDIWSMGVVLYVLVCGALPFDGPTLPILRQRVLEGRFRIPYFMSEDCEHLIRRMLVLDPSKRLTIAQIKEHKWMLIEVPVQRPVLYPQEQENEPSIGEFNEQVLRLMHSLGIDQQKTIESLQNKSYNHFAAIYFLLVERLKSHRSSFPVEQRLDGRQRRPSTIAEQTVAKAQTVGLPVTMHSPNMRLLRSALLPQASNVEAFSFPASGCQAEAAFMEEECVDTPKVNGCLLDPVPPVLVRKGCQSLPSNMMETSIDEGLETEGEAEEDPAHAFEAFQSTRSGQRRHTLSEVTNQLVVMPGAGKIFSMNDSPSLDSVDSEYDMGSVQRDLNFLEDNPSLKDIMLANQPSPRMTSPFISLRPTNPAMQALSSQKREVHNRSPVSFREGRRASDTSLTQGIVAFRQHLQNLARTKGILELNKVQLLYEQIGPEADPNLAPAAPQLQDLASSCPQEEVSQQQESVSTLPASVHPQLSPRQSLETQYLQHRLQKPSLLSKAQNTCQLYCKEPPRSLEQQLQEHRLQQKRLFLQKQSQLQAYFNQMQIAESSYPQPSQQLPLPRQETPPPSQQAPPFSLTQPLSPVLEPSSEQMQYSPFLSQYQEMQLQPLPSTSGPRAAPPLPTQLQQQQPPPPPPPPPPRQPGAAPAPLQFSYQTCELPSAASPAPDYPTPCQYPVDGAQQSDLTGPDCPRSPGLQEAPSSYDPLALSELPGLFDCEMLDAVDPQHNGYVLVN
Sequence of PI3-kinase p110-alpha/p85-alpha (P27986 whole entry): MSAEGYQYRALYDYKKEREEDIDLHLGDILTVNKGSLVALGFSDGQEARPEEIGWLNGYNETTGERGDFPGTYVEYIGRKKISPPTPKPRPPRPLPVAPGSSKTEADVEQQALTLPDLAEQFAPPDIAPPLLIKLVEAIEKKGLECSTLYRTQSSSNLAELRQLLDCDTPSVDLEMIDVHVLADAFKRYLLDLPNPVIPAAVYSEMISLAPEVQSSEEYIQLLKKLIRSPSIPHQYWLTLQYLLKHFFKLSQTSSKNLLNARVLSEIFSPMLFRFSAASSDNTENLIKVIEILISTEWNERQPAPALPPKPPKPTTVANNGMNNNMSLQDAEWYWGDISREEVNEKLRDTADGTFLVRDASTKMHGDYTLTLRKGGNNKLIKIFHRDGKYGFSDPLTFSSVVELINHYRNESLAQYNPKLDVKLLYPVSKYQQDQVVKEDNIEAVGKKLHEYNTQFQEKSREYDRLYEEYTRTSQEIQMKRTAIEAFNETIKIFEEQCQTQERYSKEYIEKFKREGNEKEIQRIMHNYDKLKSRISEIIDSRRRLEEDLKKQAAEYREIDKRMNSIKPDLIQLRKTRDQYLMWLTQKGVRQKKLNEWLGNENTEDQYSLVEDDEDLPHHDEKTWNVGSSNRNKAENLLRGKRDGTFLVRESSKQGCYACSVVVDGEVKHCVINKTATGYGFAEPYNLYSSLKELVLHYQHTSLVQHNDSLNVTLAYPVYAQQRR
Sequence of PI3-kinase p110-alpha/p85-alpha (P42336 whole entry): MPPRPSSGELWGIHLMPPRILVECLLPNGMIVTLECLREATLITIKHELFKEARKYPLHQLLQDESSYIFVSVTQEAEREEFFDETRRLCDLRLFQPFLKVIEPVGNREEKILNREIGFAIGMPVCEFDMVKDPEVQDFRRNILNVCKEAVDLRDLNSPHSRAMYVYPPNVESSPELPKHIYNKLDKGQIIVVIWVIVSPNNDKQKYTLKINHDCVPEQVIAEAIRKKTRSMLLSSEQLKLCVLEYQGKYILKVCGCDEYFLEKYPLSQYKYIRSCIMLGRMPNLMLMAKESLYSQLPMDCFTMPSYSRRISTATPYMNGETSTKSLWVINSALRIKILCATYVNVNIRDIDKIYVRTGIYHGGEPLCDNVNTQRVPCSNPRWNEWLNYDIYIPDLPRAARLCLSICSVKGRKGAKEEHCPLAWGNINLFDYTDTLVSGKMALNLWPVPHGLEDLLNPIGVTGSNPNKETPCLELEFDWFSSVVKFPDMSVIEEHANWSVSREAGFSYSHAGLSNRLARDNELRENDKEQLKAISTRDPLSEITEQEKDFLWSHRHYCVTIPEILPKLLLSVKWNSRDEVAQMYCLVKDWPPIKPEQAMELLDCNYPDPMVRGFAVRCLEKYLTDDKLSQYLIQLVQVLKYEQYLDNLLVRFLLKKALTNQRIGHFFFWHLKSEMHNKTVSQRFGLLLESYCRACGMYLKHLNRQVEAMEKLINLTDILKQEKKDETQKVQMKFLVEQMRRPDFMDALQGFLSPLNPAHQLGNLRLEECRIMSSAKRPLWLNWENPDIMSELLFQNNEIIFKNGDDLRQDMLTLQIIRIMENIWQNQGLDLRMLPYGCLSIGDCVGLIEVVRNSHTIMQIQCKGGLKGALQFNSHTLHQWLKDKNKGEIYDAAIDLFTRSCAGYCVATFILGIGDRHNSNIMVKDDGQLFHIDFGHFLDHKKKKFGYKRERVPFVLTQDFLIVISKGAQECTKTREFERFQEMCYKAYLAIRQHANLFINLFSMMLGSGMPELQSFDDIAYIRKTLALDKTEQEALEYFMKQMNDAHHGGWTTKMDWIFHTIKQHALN
Sequence of Ribosomal protein S6 kinase alpha-6 (Q9UK32 whole entry): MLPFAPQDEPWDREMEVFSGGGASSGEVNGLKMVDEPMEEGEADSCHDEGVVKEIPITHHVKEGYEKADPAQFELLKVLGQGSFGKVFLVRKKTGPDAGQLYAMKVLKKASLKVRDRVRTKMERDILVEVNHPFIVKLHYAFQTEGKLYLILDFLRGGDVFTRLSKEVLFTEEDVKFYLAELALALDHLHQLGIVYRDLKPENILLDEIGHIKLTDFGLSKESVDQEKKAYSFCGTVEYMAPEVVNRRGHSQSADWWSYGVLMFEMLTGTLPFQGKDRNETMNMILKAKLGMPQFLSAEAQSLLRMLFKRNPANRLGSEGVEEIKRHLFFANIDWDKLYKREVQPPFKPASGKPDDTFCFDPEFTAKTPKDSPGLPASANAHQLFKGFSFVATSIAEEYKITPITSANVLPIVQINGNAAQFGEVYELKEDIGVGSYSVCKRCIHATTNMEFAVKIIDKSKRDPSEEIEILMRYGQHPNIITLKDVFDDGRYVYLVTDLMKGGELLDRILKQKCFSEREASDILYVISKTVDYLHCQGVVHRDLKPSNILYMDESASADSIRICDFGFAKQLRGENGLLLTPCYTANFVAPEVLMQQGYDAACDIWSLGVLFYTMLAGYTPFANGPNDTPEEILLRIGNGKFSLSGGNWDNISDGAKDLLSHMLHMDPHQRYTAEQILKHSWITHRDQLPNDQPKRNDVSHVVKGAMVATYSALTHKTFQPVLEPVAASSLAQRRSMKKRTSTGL
Sequence of Protein kinase C iota type (P41743 whole entry): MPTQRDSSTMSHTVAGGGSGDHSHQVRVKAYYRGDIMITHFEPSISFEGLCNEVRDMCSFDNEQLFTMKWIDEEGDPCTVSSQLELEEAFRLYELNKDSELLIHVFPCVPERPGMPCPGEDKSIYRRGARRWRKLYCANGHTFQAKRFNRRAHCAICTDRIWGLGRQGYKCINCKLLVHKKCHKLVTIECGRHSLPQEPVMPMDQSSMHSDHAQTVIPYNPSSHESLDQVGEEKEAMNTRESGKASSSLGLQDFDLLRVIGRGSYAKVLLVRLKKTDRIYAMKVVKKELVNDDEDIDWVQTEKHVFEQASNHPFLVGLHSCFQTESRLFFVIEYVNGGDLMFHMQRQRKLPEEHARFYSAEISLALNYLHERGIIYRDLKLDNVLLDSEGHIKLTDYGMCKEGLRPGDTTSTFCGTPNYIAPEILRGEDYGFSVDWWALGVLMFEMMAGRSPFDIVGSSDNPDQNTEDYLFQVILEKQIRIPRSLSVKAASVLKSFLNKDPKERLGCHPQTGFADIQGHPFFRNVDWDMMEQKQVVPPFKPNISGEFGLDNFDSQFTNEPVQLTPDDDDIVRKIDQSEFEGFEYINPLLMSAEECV

| Activity [2] | Compound | Activity [1] [um3] | IC50 [3] [µM] | IC50 [4] [µM] | IC50 [5] [µM] | Activity [6] [RPKM] | Activity [7] [RPKM] | Activity [8] [RPKM] | Activity [9] [RPKM] | Activity [10] [%] | IC50 [11] [µM] | IC50 [12] [µM] | Activity [13] [%] | IC50 [14] [µM] | Activity [15] [RPKM] | IC50 [16] [µM] | Activity [17] | Activity [18] [RPKM] | Vd [19] [L/kg] |
| --- | --- | --- | --- | --- | --- | --- | --- | --- | --- | --- | --- | --- | --- | --- | --- | --- | --- | --- | --- |
| 162 | FC(F)(F)c1ccc(CNc2ccc(Cc3c[nH]c4ncc(Cl)cc34)cn2)cn1 [PEXIDARTINIB] | 688.11 | – | – | – | – | – | – | – | – | – | – | – | – | – | – | – | – | – |
| – | COc1ncc(F)cc1CNc1ccc(Cc2c[nH]c3ncc(C)cc23)c(F)n1 [PLX-5622] | – | > 1 | > 1 | > 1 | 11.641 | 0.221 | 0 | 0.051 | >99 | > 1 | > 1 | 15.313 | > 1 | 0 | > 1 | 83.86 | 0 | 2.3 |
